According to ChEMBL document CHEMBL3616442, “Unconventional Knoevenagel-type indoles: Synthesis and cell-based studies for the identification of pro-apoptotic agents” (Eur J Med Chem, 2015):

Assays:
[1] = Growth inhibition of human LOXIMVI cells after 48 hrs by sulforhodamine B assay; assay type: functional; conditions: LOX IMVI
Summary of the method: (§1)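 NCI 60-cell-line screen. Compounds tested at five 10-fold dilutions from 10^-4 to 10^-8 M. Cells exposed for the last 48 h of a 72 h incubation, growth estimated by sulforhodamine B protein assay. GI50 is the concentration giving 50% growth inhibition. Values beyond the tested range are expressed as greater or lesser than the extreme concentration.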

[2] = Growth inhibition of human SF295 cells after 48 hrs by sulforhodamine B assay; assay type: functional; conditions: SF-295, 48 h
NCI-H322M = test: Growth inhibition of human NCI-H322M cells after 48 hrs by sulforhodamine B assay; assay type: functional; summary of the method: as §1
M14 = test: Growth inhibition of human M14 cells after 48 hrs by sulforhodamine B assay; assay type: functional; conditions: M14, 48 h; summary of the method: as §1
SR = test: Growth inhibition of human SR cells after 48 hrs by sulforhodamine B assay; assay type: functional
OVCAR-3 = test: Growth inhibition of human OVCAR3 cells after 48 hrs by sulforhodamine B assay; assay type: functional; conditions: OVCAR-3, 48 h; summary of the method: as §1
OVCAR-5 = test: Growth inhibition of human OVCAR5 cells after 48 hrs by sulforhodamine B assay; assay type: functional; conditions: OVCAR-5, 48 h
SF-268 = test: Growth inhibition of human SF268 cells after 48 hrs by sulforhodamine B assay; assay type: functional; conditions: SF-268, 48 h
U-251 = test: Growth inhibition of human U251 cells after 48 hrs by sulforhodamine B assay; assay type: functional; conditions: U-251, 48 h
SK-MEL-5 = test: Growth inhibition of human SK-MEL-5 cells after 48 hrs by sulforhodamine B assay; assay type: functional; conditions: SK-MEL-5, 48 h
[3] = Growth inhibition of human BT549 cells after 48 hrs by sulforhodamine B assay; assay type: functional; conditions: BT-549, 48 h; summary of the method: as §1
HCT-116 = test: Growth inhibition of human HCT116 cells after 48 hrs by sulforhodamine B assay; assay type: functional; conditions: HCT-116, 48 h; summary of the method: as §1
A498 = test: Growth inhibition of human A498 cells after 48 hrs by sulforhodamine B assay; assay type: functional; conditions: A498, 48 h; summary of the method: as §1
UACC-257 = test: Growth inhibition of human UACC257 cells after 48 hrs by sulforhodamine B assay; assay type: functional; conditions: UACC-257, 48 h
SNB-75 = test: Growth inhibition of human SNB75 cells after 48 hrs by sulforhodamine B assay; assay type: functional; conditions: SNB-75, 48 h
KM12 = test: Growth inhibition of human KM12 cells after 48 hrs by sulforhodamine B assay; assay type: functional; conditions: KM12, 48 h; summary of the method: as §1
MDA-MB-468 = test: Growth inhibition of human MDA-MB-468 cells after 48 hrs by sulforhodamine B assay; assay type: functional; conditions: MDA-MB-468, 48 h; summary of the method: as §1
MT4 = test: Antiproliferative activity against human MT4 cells after 96 hrs by MTT assay; assay type: functional, cell-based; conditions: MT4, 96 h
Summary of the method: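 Exponentially growing MT-4 cells (CD4+ human T-cells carrying integrated HTLV-1 genome), seeded at 1×10^5 cells/mL in RPMI-1640 with 10% FCS and antibiotics. Serial dilutions of compound (DMSO stock 100 mM, diluted in medium), 37 °C, 5% CO₂, 96 h. Viability read by MTT. 50% inhibition versus untreated controls by linear regression. Mean ± SD of three independent determinations.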

[4] = Growth inhibition of human Hs 578T cells after 48 hrs by sulforhodamine B assay; assay type: functional; summary of the method: as §1
[5] = Growth inhibition of human SF539 cells after 48 hrs by sulforhodamine B assay; assay type: functional; conditions: SF-539, 48 h
K562 = test: Growth inhibition of human K562 cells after 48 hrs by sulforhodamine B assay; assay type: functional; conditions: K562, 48 h; summary of the method: as §1
SNB-19 = test: Growth inhibition of human SNB19 cells after 48 hrs by sulforhodamine B assay; assay type: functional; conditions: SNB-19, 48 h
A549 = test: Growth inhibition of human A549 cells after 48 hrs by sulforhodamine B assay; assay type: functional; conditions: A549, 48 h; summary of the method: as §1
NCI-H226 = test: Growth inhibition of human NCI-H226 cells after 48 hrs by sulforhodamine B assay; assay type: functional; conditions: NCI-H226, 48 h; summary of the method: as §1
SK-MEL-28 = test: Growth inhibition of human SK-MEL-28 cells after 48 hrs by sulforhodamine B assay; assay type: functional; conditions: SK-MEL-28, 48 h
HOP-62 = test: Growth inhibition of human HOP62 cells after 48 hrs by sulforhodamine B assay; assay type: functional; conditions: HOP-62, 48 h; summary of the method: as §1
OVCAR-4 = test: Growth inhibition of human OVCAR4 cells after 48 hrs by sulforhodamine B assay; assay type: functional; conditions: OVCAR-4, 48 h; summary of the method: as §1
[6] = Growth inhibition of human EKVX cells after 48 hrs by sulforhodamine B assay; assay type: functional; summary of the method: as §1
SW-620 = test: Growth inhibition of human SW620 cells after 48 hrs by sulforhodamine B assay; assay type: functional; conditions: SW-620, 48 h
[7] = Growth inhibition of human NCI-ADR-RES cells after 48 hrs by sulforhodamine B assay; assay type: functional; summary of the method: as §1
OVCAR-8 = test: Growth inhibition of human OVCAR8 cells after 48 hrs by sulforhodamine B assay; assay type: functional; conditions: OVCAR-8, 48 h
NCI-H460 = test: Growth inhibition of human NCI-H460 cells after 48 hrs by sulforhodamine B assay; assay type: functional; conditions: NCI-H460, 48 h; summary of the method: as §1
NCI-H522 = test: Growth inhibition of human NCI-H522 cells after 48 hrs by sulforhodamine B assay; assay type: functional; conditions: NCI-H522, 48 h; summary of the method: as §1
HCT-15 = test: Growth inhibition of human HCT15 cells after 48 hrs by sulforhodamine B assay; assay type: functional; conditions: HCT-15, 48 h; summary of the method: as §1
T47D = test: Growth inhibition of human T47D cells after 48 hrs by sulforhodamine B assay; assay type: functional
CCRF-CEM = test: Growth inhibition of human CCRF-CEM cells after 48 hrs by sulforhodamine B assay; assay type: functional; summary of the method: as §1
MDA-MB-435 = test: Growth inhibition of human MDA-MB-435 cells after 48 hrs by sulforhodamine B assay; assay type: functional; conditions: MDA-MB-435, 48 h; summary of the method: as §1
IGROV-1 = test: Growth inhibition of human IGROV1 cells after 48 hrs by sulforhodamine B assay; assay type: functional; conditions: IGROV-1, 48 h; summary of the method: as §1
HT-29 = test: Growth inhibition of human HT-29 cells after 48 hrs by sulforhodamine B assay; assay type: functional; conditions: HT-29, 48 h; summary of the method: as §1
HL-60(TB) = test: Growth inhibition of human HL-60(TB) cells after 48 hrs by sulforhodamine B assay; assay type: functional; conditions: HL-60, 48 h
Summary of the method: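 NCI 60-cell-line screen, HL-60(TB) included. Compound given at five 10-fold dilutions from 10^-4 to 10^-8 M. Cells exposed for the last 48 h of a 72 h incubation. Growth or viability estimated by sulforhodamine B protein assay. GI50 is the concentration giving 50% growth inhibition. Values outside the tested range are reported as greater or less than the highest or lowest concentration.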

786-0 = test: Growth inhibition of human 786-0 cells after 48 hrs by sulforhodamine B assay; assay type: functional; conditions: 786-0, 48 h; summary of the method: as §1
[8] = Growth inhibition of human HOP92 cells after 48 hrs by sulforhodamine B assay; assay type: functional; conditions: HOP-92, 48 h; summary of the method: as §1
[9] = Growth inhibition of human RXF393 cells after 48 hrs by sulforhodamine B assay; assay type: functional; conditions: RXF 393, 48 h

COc1ccc2[nH]c(-c3ccccc3)c(/C=C(\C#N)S(=O)(=O)c3ccccc3)c2c1
GI50 [1]: 7.4 µM | GI50 [2]: 2.8 µM | GI50 (NCI-H322M): 30.1 µM | GI50 (M14): 3.7 µM | GI50 (SR): 2.2 µM | GI50 (OVCAR-3): 5 µM | GI50 (OVCAR-5): 37.3 µM | GI50 (SF-268): 13.3 µM | GI50 (U-251): 4.6 µM | GI50 (SK-MEL-5): 3.1 µM | GI50 [3]: 11.6 µM | GI50 (HCT-116): 3.7 µM | GI50 (A498): 9.3 µM | GI50 (UACC-257): 4.9 µM | GI50 (SNB-75): 5.9 µM | GI50 (KM12): 3 µM | GI50 (MDA-MB-468): 4.2 µM | EC50 (MT4): 1.3 µM | GI50 [4]: 7.6 µM | GI50 [5]: 5.5 µM | GI50 (K562): 1.4 µM | GI50 (SNB-19): 13.5 µM | GI50 (A549): 6 µM | GI50 (NCI-H226): 9.4 µM | GI50 (SK-MEL-28): 6.1 µM | GI50 (HOP-62): 8.3 µM | GI50 (OVCAR-4): 8.3 µM | GI50 [6]: 6.9 µM | GI50 (SW-620): 4 µM | GI50 [7]: 3.8 µM | GI50 (OVCAR-8): 7.8 µM | GI50 (NCI-H460): 4.6 µM | GI50 (NCI-H522): 4 µM | GI50 (HCT-15): 4 µM | GI50 (T47D): 5.2 µM | GI50 (CCRF-CEM): 6.5 µM | GI50 (MDA-MB-435): 1.1 µM | GI50 (IGROV-1): 4.8 µM | GI50 (HT-29): 3.5 µM | GI50 (HL-60(TB)): 2.4 µM | GI50 (786-0): 6.1 µM | GI50 [8]: 6.1 µM

N#C/C(=C\c1c(-c2ccccc2)[nH]c2ccccc12)S(=O)(=O)c1ccccc1
GI50 [1]: 4.6 µM | GI50 [2]: 2.4 µM | GI50 (NCI-H322M): 9.2 µM | GI50 (M14): 3.8 µM | GI50 (SR): 17.3 µM | GI50 (OVCAR-3): 1.4 µM | GI50 (OVCAR-5): 13.9 µM | GI50 (SF-268): 4.5 µM | GI50 (U-251): 2.6 µM | GI50 (SK-MEL-5): 1.82 µM | GI50 [3]: 11.6 µM | GI50 (HCT-116): 2 µM | GI50 (A498): 11 µM | GI50 (UACC-257): 18.2 µM | GI50 (SNB-75): 1.7 µM | GI50 (KM12): 0.652 µM | GI50 (MDA-MB-468): 1.9 µM | EC50 (MT4): 0.4 µM | GI50 [4]: 23.6 µM | GI50 [5]: 2.5 µM | GI50 (K562): 0.348 µM | GI50 (SNB-19): 8.3 µM | GI50 (A549): 3.7 µM | GI50 (NCI-H226): 4.1 µM | GI50 (SK-MEL-28): 8.3 µM | GI50 (HOP-62): 9.3 µM | GI50 (OVCAR-4): 5.5 µM | GI50 [6]: 6.2 µM | GI50 (SW-620): 0.57 µM | GI50 [7]: 1.1 µM | GI50 [9]: 3.6 µM | GI50 (OVCAR-8): 6 µM | GI50 (NCI-H460): 2.7 µM | GI50 (NCI-H522): 4.6 µM | GI50 (HCT-15): 1.1 µM | GI50 (T47D): 3.8 µM | GI50 (CCRF-CEM): 2.6 µM | GI50 (MDA-MB-435): 0.288 µM | GI50 (IGROV-1): 3.3 µM | GI50 (HT-29): 0.595 µM | GI50 (HL-60(TB)): 1.8 µM | GI50 (786-0): 9.2 µM | GI50 [8]: 10.3 µM
